Measured values reported in ChEMBL document CHEMBL1828498, “Identification and characterization of a novel integrin-linked kinase inhibitor” (J Med Chem, 2011).
Calls of active or inactive are those of the source. No cut-off for these calls is given here.

Assays:
LNCaP = assay: Antiproliferative activity against human LNCAP cells assessed as suppression of cell viability by MTT assay; assay type: functional, cell-based
Procedure, shortened: (§1)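 Cancer lines seeded 5000/well and nonmalignant PrEC/MEC 8000/well in 10% FBS, 24 h before treatment. Compound exposure 24 h in 5% FBS medium, 0.1% final DMSO. MTT (0.25 mg/mL) for 1 h at 37°C, dye solubilized in DMSO, absorbance read at 570 nm. Mean ± SD, n = 6.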

PC-3 [1] = assay: Antiproliferative activity against human PC3 cells assessed as suppression of cell viability by MTT assay; assay type: functional, cell-based; procedure, shortened: as §1
SK-BR-3 [2] = assay: Antiproliferative activity against human SKBR3 cells assessed as suppression of cell viability by MTT assay; assay type: functional, cell-based; procedure, shortened: as §1
MCF7 = assay: Antiproliferative activity against human MCF7 cells assessed as suppression of cell viability by MTT assay; assay type: functional, cell-based; procedure, shortened: as §1
[3] = biological target: Rapamycin-insensitive companion of mTOR (Homo sapiens) (UniProt Q6R327); assay: Inhibition of mTORC2 in human PC3 cells assessed as SGK1 phosphorylation by Western blot analysis; assay type: cell-based; conditions: PC-3
Chain of Rapamycin-insensitive companion of mTOR (Homo sapiens) (Q6R327 whole entry): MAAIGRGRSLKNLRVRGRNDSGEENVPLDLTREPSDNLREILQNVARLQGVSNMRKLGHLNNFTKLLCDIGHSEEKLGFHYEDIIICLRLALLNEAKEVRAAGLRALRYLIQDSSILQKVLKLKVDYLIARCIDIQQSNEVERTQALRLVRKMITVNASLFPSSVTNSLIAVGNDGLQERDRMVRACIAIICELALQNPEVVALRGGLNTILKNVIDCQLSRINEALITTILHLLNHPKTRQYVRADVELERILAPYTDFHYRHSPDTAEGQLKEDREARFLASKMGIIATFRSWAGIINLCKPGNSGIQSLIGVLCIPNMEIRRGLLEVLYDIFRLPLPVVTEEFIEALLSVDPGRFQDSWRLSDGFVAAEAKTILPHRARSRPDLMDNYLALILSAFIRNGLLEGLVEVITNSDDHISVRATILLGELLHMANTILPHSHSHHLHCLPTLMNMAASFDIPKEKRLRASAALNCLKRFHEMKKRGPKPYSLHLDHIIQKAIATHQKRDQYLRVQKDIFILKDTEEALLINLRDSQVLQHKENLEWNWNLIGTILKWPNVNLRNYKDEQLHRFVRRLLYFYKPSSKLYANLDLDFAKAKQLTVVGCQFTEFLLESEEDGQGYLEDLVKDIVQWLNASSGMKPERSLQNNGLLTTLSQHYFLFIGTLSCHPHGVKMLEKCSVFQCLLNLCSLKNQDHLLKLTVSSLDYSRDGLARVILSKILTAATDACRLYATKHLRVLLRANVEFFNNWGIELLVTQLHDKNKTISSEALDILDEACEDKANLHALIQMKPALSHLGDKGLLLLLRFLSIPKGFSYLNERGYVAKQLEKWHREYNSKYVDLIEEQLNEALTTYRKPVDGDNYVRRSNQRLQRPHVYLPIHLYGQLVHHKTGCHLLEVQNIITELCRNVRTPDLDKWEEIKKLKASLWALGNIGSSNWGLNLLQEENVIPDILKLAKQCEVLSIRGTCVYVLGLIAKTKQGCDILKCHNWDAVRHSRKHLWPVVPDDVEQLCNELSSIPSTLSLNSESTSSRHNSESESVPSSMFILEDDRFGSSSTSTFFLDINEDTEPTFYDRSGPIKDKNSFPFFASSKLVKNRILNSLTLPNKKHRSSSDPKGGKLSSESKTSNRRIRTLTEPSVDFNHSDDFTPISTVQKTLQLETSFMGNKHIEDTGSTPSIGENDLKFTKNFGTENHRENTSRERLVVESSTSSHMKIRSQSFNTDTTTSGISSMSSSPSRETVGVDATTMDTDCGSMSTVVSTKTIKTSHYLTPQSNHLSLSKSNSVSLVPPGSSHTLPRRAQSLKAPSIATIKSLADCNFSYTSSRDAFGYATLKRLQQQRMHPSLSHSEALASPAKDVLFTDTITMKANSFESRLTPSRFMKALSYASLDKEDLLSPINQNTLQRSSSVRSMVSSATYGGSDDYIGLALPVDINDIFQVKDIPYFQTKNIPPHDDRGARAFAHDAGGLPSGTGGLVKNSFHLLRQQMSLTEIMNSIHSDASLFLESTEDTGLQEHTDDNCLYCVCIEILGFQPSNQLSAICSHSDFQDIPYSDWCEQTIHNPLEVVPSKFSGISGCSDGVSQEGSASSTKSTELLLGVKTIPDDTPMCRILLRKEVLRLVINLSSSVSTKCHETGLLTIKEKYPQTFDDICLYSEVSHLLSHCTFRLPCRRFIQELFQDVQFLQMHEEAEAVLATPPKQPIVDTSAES
Procedure, shortened: (§2)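 Cells exposed 24 h in 5% FBS medium, final DMSO 0.1%; lysed in 1% SDS/10 mM EDTA/50 mM Tris pH 8.1, equal protein on SDS-PAGE, nitrocellulose, primary antibody 1:1000 at 4°C for 2 h, HRP secondary 1:5000, ECL detection; blots representative of three independent experiments.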

[4] = biological target: Rapamycin-insensitive companion of mTOR (Homo sapiens) (UniProt Q6R327); assay: Inhibition of mTORC2 in human MDA-MB-231 cells assessed as SGK1 phosphorylation by Western blot analysis; assay type: cell-based; procedure, shortened: as §2
PC-3 [5] = assay: Reduction in EGFR mRNA expression in human PC3 cells expressing constitutively active ILK after 24 hrs by RT-PCR analysis; assay type: functional, cell-based
Procedure, shortened: (§3)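 PC-3, PC-3/CA-ILK, SKBR3 and SKBR3/CA-ILK cells treated 24 h in 5% FBS medium; total RNA from 1 × 10^6 cells by Trizol, 1 μg reverse-transcribed, then PCR with gene-specific primers and β-actin reference.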

SK-BR-3 [6] = assay: Reduction in HER2 concentration in human SKBR3 cells after 24 hrs by Western blot analysis; assay type: functional, cell-based
Procedure, shortened: (§4)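 PC-3 versus stable PC-3/CA-ILK, or SKBR3 versus transient SKBR3/CA-ILK (electroporation, used 48 h after), treated 24 h in 5% FBS medium; immunoblotting with ECL; representative of three experiments.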

SK-BR-3 [7] = assay: Reduction in HER2 concentration in human SKBR3 cells expressing constitutively active ILK after 24 hrs by Western blot analysis; assay type: functional, cell-based; procedure, shortened: as §4
SK-BR-3 [8] = assay: Reduction in HER2 mRNA expression in human SKBR3 cells expressing constitutively active ILK after 24 hrs by RT-PCR analysis; assay type: functional, cell-based; procedure, shortened: as §3
SK-BR-3 [9] = assay: Reduction in EGFR concentration in human SKBR3 cells expressing constitutively active ILK after 24 hrs by Western blot analysis; assay type: functional, cell-based; procedure, shortened: as §4
[10] = biological target: Mast/stem cell growth factor receptor Kit (Homo sapiens) (UniProt P10721); assay: Inhibition of cKit at 5 uM assessed as remaining activity
Chain of Mast/stem cell growth factor receptor Kit (Homo sapiens) (P10721 whole entry): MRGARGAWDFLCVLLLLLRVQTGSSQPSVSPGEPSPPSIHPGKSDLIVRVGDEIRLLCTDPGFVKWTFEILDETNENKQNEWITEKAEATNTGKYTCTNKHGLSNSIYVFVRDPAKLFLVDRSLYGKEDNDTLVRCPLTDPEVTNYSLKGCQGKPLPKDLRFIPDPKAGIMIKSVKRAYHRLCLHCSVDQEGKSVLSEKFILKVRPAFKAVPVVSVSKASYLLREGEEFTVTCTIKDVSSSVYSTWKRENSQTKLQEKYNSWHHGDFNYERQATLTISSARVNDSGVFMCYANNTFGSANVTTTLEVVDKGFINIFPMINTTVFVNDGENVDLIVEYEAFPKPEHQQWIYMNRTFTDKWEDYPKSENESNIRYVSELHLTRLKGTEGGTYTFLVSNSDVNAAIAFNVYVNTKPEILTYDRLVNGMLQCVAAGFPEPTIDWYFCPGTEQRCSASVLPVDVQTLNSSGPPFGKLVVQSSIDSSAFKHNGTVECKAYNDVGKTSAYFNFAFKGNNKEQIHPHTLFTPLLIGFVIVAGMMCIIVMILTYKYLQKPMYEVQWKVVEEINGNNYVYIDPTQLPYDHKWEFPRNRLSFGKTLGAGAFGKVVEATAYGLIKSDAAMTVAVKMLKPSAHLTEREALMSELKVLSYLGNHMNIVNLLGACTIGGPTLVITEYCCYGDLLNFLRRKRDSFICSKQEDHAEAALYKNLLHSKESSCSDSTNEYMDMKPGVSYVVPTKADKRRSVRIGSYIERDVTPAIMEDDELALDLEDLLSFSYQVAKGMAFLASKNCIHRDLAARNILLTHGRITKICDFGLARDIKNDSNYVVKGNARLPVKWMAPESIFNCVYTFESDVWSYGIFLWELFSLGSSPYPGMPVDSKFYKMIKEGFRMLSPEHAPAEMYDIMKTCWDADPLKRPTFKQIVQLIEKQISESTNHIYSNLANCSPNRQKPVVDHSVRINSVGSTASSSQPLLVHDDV

[11] = biological target: Glycogen synthase kinase-3 beta (Homo sapiens) (UniProt P49841); assay: Inhibition of GSK3-beta at 5 uM assessed as remaining activity
Chain of Glycogen synthase kinase-3 beta (Homo sapiens) (P49841 whole entry, looked up): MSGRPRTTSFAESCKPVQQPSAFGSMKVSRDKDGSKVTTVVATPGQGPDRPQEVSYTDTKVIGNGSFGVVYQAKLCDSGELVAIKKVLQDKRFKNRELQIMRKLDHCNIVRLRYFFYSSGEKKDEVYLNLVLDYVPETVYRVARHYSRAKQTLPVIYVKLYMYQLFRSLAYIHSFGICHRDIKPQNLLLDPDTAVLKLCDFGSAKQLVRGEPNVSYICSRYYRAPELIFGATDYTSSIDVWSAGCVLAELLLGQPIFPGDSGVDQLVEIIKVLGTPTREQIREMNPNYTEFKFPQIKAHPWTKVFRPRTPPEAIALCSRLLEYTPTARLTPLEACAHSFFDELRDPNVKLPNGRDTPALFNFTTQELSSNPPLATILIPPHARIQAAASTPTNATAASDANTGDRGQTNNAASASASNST
Procedure, shortened: (§5)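 Panel of 20 recombinant kinases, profiled by a commercial vendor.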

[12] = biological target: RAC-alpha serine/threonine-protein kinase (Homo sapiens) (UniProt P31749); assay: Inhibition of Akt at 5 uM assessed as remaining activity; procedure, shortened: as §5
Chain of RAC-alpha serine/threonine-protein kinase (Homo sapiens) (P31749 whole entry): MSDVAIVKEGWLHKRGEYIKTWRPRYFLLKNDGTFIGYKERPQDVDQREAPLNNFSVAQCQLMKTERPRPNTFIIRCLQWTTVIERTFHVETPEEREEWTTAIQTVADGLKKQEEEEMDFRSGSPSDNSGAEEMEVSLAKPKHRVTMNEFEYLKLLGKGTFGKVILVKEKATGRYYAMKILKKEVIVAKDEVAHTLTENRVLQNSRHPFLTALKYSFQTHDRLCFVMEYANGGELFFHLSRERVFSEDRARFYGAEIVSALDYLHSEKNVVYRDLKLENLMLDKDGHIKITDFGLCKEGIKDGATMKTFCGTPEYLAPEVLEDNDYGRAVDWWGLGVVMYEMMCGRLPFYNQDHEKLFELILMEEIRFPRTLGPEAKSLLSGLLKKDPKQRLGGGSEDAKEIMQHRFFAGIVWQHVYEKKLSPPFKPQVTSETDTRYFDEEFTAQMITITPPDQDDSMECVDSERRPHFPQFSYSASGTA

[13] = biological target: Ribosomal protein S6 kinase beta-1 (Homo sapiens) (UniProt P23443); assay: Inhibition of p70S6K in human PC3 cells assessed as decrease in phosphorylated p70S6K by Western blot analysis; assay type: cell-based; conditions: PC-3
Chain of Ribosomal protein S6 kinase beta-1 (Homo sapiens) (P23443 whole entry, looked up): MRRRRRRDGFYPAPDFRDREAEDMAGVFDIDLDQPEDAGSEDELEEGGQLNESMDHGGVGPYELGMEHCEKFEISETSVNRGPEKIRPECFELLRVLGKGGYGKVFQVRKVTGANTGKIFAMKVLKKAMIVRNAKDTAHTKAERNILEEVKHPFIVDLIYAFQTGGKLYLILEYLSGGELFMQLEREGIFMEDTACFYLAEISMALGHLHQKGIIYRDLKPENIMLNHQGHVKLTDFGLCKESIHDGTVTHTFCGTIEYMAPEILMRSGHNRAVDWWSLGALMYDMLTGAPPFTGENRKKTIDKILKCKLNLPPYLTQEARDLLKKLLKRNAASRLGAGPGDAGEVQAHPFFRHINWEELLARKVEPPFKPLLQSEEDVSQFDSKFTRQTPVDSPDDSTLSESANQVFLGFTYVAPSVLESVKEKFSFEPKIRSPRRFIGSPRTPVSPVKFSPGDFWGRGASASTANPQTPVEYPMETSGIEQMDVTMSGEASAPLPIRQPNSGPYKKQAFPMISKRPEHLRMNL
Procedure, shortened: (§6)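 PC-3 cells (parental, or stable GFP-CA-ILK clones selected with G418 250 μg/mL and GFP sorting) exposed 24 h in 5% FBS medium; SDS lysis, immunoblot at 1:1000 primary, ECL; representative of three experiments.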

[14] = biological target: Ribosomal protein S6 kinase beta-1 (Homo sapiens) (UniProt P23443); assay: Inhibition of p70S6K in human PC3 cells assessed as decrease in phosphorylated S6 by Western blot analysis; assay type: cell-based; conditions: PC-3; procedure, shortened: as §6
[15] = biological target: T1, Scaffold protein ILK (Homo sapiens) (UniProt Q13418); assay: Inhibition of ILK in human PC3 cells expressing constitutively active ILK assessed as decrease in phosphorylated p38 concentration by Western blot analysis; assay type: cell-based; conditions: PC-3
T1 sequence (whole entry): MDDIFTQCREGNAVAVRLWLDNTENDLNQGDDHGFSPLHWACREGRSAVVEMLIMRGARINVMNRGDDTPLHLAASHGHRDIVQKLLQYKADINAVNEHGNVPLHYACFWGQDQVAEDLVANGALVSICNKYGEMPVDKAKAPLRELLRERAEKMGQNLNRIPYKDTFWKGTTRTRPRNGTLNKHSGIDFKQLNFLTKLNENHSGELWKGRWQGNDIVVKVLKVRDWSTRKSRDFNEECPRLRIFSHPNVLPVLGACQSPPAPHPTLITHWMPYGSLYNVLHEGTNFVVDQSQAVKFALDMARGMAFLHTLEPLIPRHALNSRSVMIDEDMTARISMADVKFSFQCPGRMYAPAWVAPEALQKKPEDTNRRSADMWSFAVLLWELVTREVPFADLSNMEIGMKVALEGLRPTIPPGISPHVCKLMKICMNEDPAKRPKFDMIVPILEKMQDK
Procedure, shortened: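 Stable PC-3 clones expressing GFP-CA-ILK (G418 250 μg/mL selection, GFP sorting) treated 24 h in 5% FBS medium. Phospho-ERK1/2 and phospho-p38 detected by immunoblot with ECL. Representative of three experiments.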

PC-3 [16] = assay: Induction of change in cell cycle distribution in human PC3 cells up to 2 uM after 48 hrs by flow cytometry; assay type: functional, cell-based
Procedure, shortened: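 Treated PC-3 cells harvested, fixed in 100% ethanol, stained 30 min at 37°C in the dark with 80 μg/mL PI, 100 μg/mL RNase, 0.1% Triton X-100. Phase distribution by flow cytometry. Mean ± SD, n = 3. Methods give 48 h exposure; the figure legend gives 24 h in 5% FBS.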

Mus musculus [17] = assay: Inhibition of phosphorylation of Ser-437-Akt in human PC3 cells xenografted nude mouse tumor lysate at 25 mg/kg, po administered for 35 days by Western blot analysis; assay type: functional, organism-based; design: dose 25 mg/kg; conditions: Neoplasm, PC-3
Procedure, shortened: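 Tumors harvested at terminal sacrifice after 35 days of daily oral dosing, snap-frozen and stored at -80°C; lysates immunoblotted, three representative tumors per group.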

Mus musculus [18] = assay: Decrease in phosphorylation of MLC in human PC3 cells xenografted nude mouse tumor lysate at 25 mg/kg, po administered for 35 days by Western blot analysis; assay type: functional, organism-based; design: dose 25 mg/kg; conditions: Neoplasm, PC-3
Procedure, shortened: (§7)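 Male NCr athymic nude mice, 5–7 weeks, with s.c. PC-3 xenografts (0.5 × 10^6 cells in 50% Matrigel), dosed by oral gavage once daily for 35 days. Vehicle 0.5% methylcellulose, 0.1% Tween 80 in water, 10 μL/g. Tumors snap-frozen at sacrifice; three tumors per group immunoblotted.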

Mus musculus [19] = assay: Decrease in phosphorylation of EGFR in human PC3 cells xenografted nude mouse tumor lysate at 25 mg/kg, po administered for 35 days by Western blot analysis; assay type: functional, organism-based; design: dose 25 mg/kg; conditions: Neoplasm, PC-3; procedure, shortened: as §7
PC-3 [20] = assay: Induction of apoptosis in human PC3 cells assessed as late apoptotic cells at 4 uM by annexin V/PI staining (reference value: 9.8%); assay type: functional

Compound: CNC(=O)CCc1cc(-c2ccc(-c3ccc(C(F)(F)F)cc3)cc2)n(-c2ccc(N3CCNCC3)cc2)n1
- IC50 (LNCaP): 1600 nM
- IC50 (PC-3 [1]): 2000 nM
- IC50 (SK-BR-3 [2]): 1800 nM
- IC50 (MCF7): 2500 nM
- inhibition [3]: inactive
- inhibition [4]: inactive
- Activity (PC-3 [5]): inactive
- Activity (SK-BR-3 [6]): Dose-dependent effect
- Activity (SK-BR-3 [7]): inactive
- Activity (SK-BR-3 [8]): inactive
- Activity (SK-BR-3 [9]): inactive
- Activity [10]: 100%
- Activity [11]: 142%
- Activity [12]: 88%
- inhibition [13]: inactive
- inhibition [14]: Active
- inhibition [15]: inactive
- Activity (PC-3 [16]): inactive
- Activity (Mus musculus [17]): Dose-dependent effect
- Activity (Mus musculus [18]): Active
- Activity (Mus musculus [19]): Active
- Activity (PC-3 [20]): 19.1%
